Laboratory results published in ChEMBL document CHEMBL4513216, “Probing the Open Global Health Chemical Diversity Library for Multistage-Active Starting Points for Next-Generation Antimalarials” (ACS Infect Dis, 2020).

Experiment: Toxicity liver stage against HepG2, at 10uM
Format: cell-based
Design: test concentration 10 uM, cell line HepG2-A16-CD81EGFP
Conditions: human, HepG2-A16-CD81EGFP cells; read-out: INHIBITION
How it was run: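 Uninfected HepG2-A16-CD81EGFP cells, 3 × 10^3 per well, 1536-well, plated on prespotted compound at 10 μM final, parasite-free screening media added to match infected plates; puromycin 10 μM positive, DMSO 0.5% negative; run in parallel with 48 h PbLuc assay at 37 °C, 5% CO2; viability by CellTiter-Glo luminescence, normalized to controls.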

Structure (SMILES): Cc1ccccc1CN1CC[C@H](c2nnc(-c3cncn3C)o2)C1
- cytotoxicity at 10 µM: 5.08%

Structure (SMILES): CCOCC1CN(Cc2ccc(F)cc2)Cc2nn(CC3CC3)cc21 (stereo unspecified)
- cytotoxicity at 10 µM: 7.43%

Structure (SMILES): Cn1cc(CN2CC[C@H]3OCC[C@@H](C(=O)NCc4ccco4)[C@@H]3C2)cn1
- cytotoxicity at 10 µM: 6.79%

Structure (SMILES): Cn1cc(CN2CCc3onc(COCC4CC4)c3C2)cn1
- cytotoxicity at 10 µM: 6.35%

Structure (SMILES): Cc1cc(C(=O)N2CCn3cnc(COCC4CC4)c3C2)no1
- cytotoxicity at 10 µM: 1.85%

Structure (SMILES): CCOCC1CN(C(=O)COc2ccccc2)Cc2cn(C)nc21 (stereo unspecified)
- cytotoxicity at 10 µM: 9.08%

Structure (SMILES): O=C1CC(c2ccc3c(c2)OCO3)c2c(n3ccsc3nc2=O)N1 (stereo unspecified)
- cytotoxicity at 10 µM: 8.38%

Structure (SMILES): Cn1cc(C2=NOC(C(=O)NC3(c4cccc(F)c4)CCCC3)C2)cn1 (stereo unspecified)
- cytotoxicity at 10 µM: 1.53%

Structure (SMILES): COCC(C)NC(=O)N1CCN(S(C)(=O)=O)CC1 (stereo unspecified)
- cytotoxicity at 10 µM: -6.53%

Structure (SMILES): Cc1ccc(CNC(=O)c2ccc(=O)n(C)n2)c(OC2CCCC2)c1
- cytotoxicity at 10 µM: 5.25%

Structure (SMILES): CC1CN(c2ncnc3c2cnn3C)CCN1c1nccs1 (stereo unspecified)
- cytotoxicity at 10 µM: 7.04%

Structure (SMILES): Cc1nn(C)c(C)c1C1CCCN1CC(=O)N(C)c1nccs1 (stereo unspecified)
- cytotoxicity at 10 µM: -1.32%

Structure (SMILES): Cc1cc(COC(=O)[C@@H]2Cc3ccccc3CN2S(C)(=O)=O)no1
- cytotoxicity at 10 µM: -9.87%

Structure (SMILES): COC(=O)c1ccc(Cl)c(NS(=O)(=O)c2cnn(C)c2)c1
- cytotoxicity at 10 µM: 0.214%

Structure (SMILES): O=C1NCC(C(=O)N(Cc2cccc(Br)c2)C2CC2)N1 (stereo unspecified)
- cytotoxicity at 10 µM: 1.56%

Structure (SMILES): O=C(C(CNCc1cccs1)c1ccccc1)N1CCOCC1 (stereo unspecified)
- cytotoxicity at 10 µM: 0.142%

Structure (SMILES): O=C(NCc1ccoc1)NC1CCN(c2ncccn2)CC1
- cytotoxicity at 10 µM: 6.36%

Structure (SMILES): CCc1cnc(CN(C)C2CCN(CC3CCOCC3)C2)o1 (stereo unspecified)
- cytotoxicity at 10 µM: -13.4%

Structure (SMILES): CC(C)c1nnc(NCc2ccsc2)o1
- cytotoxicity at 10 µM: -0.19%

Structure (SMILES): COCCn1ccc2ccc(NC(=O)NCc3noc(C)n3)cc21
- cytotoxicity at 10 µM: 7.36%

Structure (SMILES): Cc1nc(CNC(=O)Nc2cc(F)ccc2OC(F)F)no1
- cytotoxicity at 10 µM: 0.311%

Structure (SMILES): CC(C)N(CCCNC(=O)C1CC(=O)N(C)C1)S(C)(=O)=O (stereo unspecified)
- cytotoxicity at 10 µM: 8.35%

Structure (SMILES): CC(C)(C)c1n[nH]cc1CNC1CCC(O)CC1 (stereo unspecified)
- cytotoxicity at 10 µM: 2.33%

Structure (SMILES): CC(C)COCC(NC(=O)CSc1nnc[nH]1)c1ccco1 (stereo unspecified)
- cytotoxicity at 10 µM: 11.4%

Structure (SMILES): CCOC[C@@]12CCC[C@@H]1CN(C(=O)c1ccc(OC)cc1)C2
- cytotoxicity at 10 µM: -108%

Structure (SMILES): CO[C@H]1CN(C(=O)c2nc(-c3ccccc3)[nH]c2C)CC[C@H]1N
- cytotoxicity at 10 µM: 11.5%

Structure (SMILES): CCc1cnc(C)nc1NCCN1CCCC(C(N)=O)C1 (stereo unspecified)
- cytotoxicity at 10 µM: -2.54%

Structure (SMILES): COc1ccc(Cl)cc1CN(C)C(=O)CN1C(=O)OC[C@@H]1C(C)C
- cytotoxicity at 10 µM: -4.29%

Structure (SMILES): CN(CC(=O)N1CCC(OCc2cccnc2)CC1)c1ccccc1
- cytotoxicity at 10 µM: 7.56%

Structure (SMILES): Cc1nnsc1C(=O)NCc1cccnc1N1CCc2ccccc2C1
- cytotoxicity at 10 µM: 10.8%

Structure (SMILES): CNc1cc(-c2cccc(CN)c2)c2cc[nH]c2n1
- cytotoxicity at 10 µM: -3.23%

Structure (SMILES): O=C(Cc1ccc(F)cc1)NCCNCc1cccc(O)c1
- cytotoxicity at 10 µM: -10.4%

Structure (SMILES): CCc1nnc2n1CCN(C(=O)c1cc(C)n(-c3ccccc3)c1C)C2
- cytotoxicity at 10 µM: -8.7%

Structure (SMILES): O=C(CCc1ccc(Cl)s1)NCc1nnc2n1CCCCC2
- cytotoxicity at 10 µM: -6.1%

Structure (SMILES): CCCc1nc(CN2CCOC(Cn3cncn3)C2)cs1 (stereo unspecified)
- cytotoxicity at 10 µM: -8.44%

Structure (SMILES): COCCCNC(=O)CN(C)C(=O)c1cc2cc(C)ccc2nc1C
- cytotoxicity at 10 µM: -10.2%

Structure (SMILES): Cc1nc(C)n(C2CCCN(C(=O)c3ccc(OC(C)C)nc3)C2)n1 (stereo unspecified)
- cytotoxicity at 10 µM: -5.92%

Structure (SMILES): Cn1ccc(CN2CCC(NC(=O)C3CCCCC3)CC2)cc1=O
- cytotoxicity at 10 µM: -13%

Structure (SMILES): Fc1ccc(OCCCN2CCCC(Cn3cncn3)C2)cc1 (stereo unspecified)
- cytotoxicity at 10 µM: -7.81%

Structure (SMILES): O=C(c1cnc(-c2ccco2)s1)N1CCCCC1Cn1cccn1 (stereo unspecified)
- cytotoxicity at 10 µM: -5.83%

Structure (SMILES): Cc1cc(C)n(CC2CCCCN2C(=O)c2ccc3c(c2)OCO3)n1 (stereo unspecified)
- cytotoxicity at 10 µM: 5.44%

Structure (SMILES): OC(COCc1ccccc1F)CN1CCc2c(ncn2C2CC2)C1 (stereo unspecified)
- cytotoxicity at 10 µM: 2.86%

Structure (SMILES): CCc1nc(C2CCCN2Cc2nnc(Cc3ccccc3)o2)no1 (stereo unspecified)
- cytotoxicity at 10 µM: -0.313%

Structure (SMILES): COCC1CN(C(=O)COc2ccc(C)cc2)Cc2cn(C)nc21 (stereo unspecified)
- cytotoxicity at 10 µM: 2.49%

Structure (SMILES): CS(=O)(=O)N1CCOCC2(CCN(c3ccccn3)C2)C1 (stereo unspecified)
- cytotoxicity at 10 µM: 14.3%

Structure (SMILES): O=C(c1ccccc1)N1CCC[C@]2(C[C@@H](Oc3ncccc3F)CO2)C1
- cytotoxicity at 10 µM: -1.78%
